Measurements: ChEMBL document CHEMBL3875149, “New piperidine-hydrazone derivatives: Synthesis, biological evaluations and molecular docking studies as AChE and BChE inhibitors” (Eur J Med Chem, 2016)

Columns and labels:
Cholinesterase = Cholinesterase (Equus caballus, UniProt P81908); test: Inhibition of horse serum butyrylcholinesterase by Ellman's method
Method in brief: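 Spectrophotometric Ellman assay using horse serum BChE, run alongside a parallel electric eel AChE assay. Inhibition reported as IC50 in µM.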

[1] = Antioxidant activity assessed as ABTS radical scavenging activity by spectrophotometric analysis; assay type: functional
Method in brief: (§1)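 Spectrophotometric radical-scavenging or β-carotene bleaching test, with DMSO as negative control and BHT and α-tocopherol as positive controls. The value is reported as IC50 in µM.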

[2] = Antioxidant activity assessed as DPPH free radical scavenging activity after 2 hrs by spectrophotometric analysis; assay type: functional; method in brief: as §1
[3] = Cytotoxicity against human BJ cells assessed as decrease in cell viability after 24 hrs by MTT assay; assay type: toxicity, cell-based
Method in brief: (§2)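 A549 cells were kept in RPMI and BJ fibroblasts in EMEM, each with 10% FBS and 1% penicillin/streptomycin at 37℃ and 5% CO2. MTT was added at 0.5 mg/mL final for 3 h, formazan was dissolved in DMSO and read at 540 nm. Survival is expressed as % of the 0.1% DMSO control, and IC50 was derived from it.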

Acetylcholinesterase = Acetylcholinesterase (Electrophorus electricus, UniProt O42275); test: Inhibition of electric eel acetylcholinesterase using acetylthiocholine iodide as substrate by Ellman's method
Chain of Acetylcholinesterase (O42275 whole entry): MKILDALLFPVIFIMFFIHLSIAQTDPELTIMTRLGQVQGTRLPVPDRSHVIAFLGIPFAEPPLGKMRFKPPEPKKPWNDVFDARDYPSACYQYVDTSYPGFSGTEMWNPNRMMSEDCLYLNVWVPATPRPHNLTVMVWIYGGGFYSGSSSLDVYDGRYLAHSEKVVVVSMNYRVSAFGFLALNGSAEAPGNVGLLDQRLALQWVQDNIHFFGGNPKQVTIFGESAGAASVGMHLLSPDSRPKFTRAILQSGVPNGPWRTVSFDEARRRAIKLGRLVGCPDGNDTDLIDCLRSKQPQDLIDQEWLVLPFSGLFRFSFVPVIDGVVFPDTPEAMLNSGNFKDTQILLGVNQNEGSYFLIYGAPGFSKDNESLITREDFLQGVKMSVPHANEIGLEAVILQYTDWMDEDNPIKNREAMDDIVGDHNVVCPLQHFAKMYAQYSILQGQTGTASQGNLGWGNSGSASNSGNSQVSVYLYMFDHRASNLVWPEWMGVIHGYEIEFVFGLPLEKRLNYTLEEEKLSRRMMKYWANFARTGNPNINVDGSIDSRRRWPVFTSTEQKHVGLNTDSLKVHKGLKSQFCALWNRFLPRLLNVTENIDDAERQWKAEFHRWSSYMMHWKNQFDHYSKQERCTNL

[4] = Antioxidant activity assessed as inhibition of beta carotene/ linoleic acid peroxidation after 120 mins by spectrophotometric analysis; assay type: functional; method in brief: as §1
[5] = Antioxidant activity assessed as cupric reducing capacity after 1 hr by spectrophotometric analysis; assay type: functional
[6] = Cytotoxicity against human A549 cells assessed as decrease in cell viability after 24 hrs by MTT assay; assay type: functional, cell-based; conditions: A549, 24 h; method in brief: as §2

Chain of Cholinesterase (P81908 whole entry): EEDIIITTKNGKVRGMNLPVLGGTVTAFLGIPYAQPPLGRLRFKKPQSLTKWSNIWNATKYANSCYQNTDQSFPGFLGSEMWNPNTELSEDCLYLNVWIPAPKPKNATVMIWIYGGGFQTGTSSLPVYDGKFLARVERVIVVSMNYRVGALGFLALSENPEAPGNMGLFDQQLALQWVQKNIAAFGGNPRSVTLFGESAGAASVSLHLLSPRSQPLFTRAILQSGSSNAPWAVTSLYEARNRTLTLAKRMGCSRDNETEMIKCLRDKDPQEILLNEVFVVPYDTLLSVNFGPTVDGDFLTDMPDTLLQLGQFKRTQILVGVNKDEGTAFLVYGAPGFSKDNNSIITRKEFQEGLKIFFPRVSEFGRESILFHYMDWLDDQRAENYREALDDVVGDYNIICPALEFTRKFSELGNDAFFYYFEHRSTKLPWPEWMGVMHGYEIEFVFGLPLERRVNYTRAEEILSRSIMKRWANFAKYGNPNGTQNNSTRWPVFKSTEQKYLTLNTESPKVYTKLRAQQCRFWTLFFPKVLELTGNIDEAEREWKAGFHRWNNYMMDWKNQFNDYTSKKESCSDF

Row | SMILES | IC50 (Cholinesterase) [µM] | IC50 [1] [µM] | IC50 [2] [µM] | IC50 at 24 h [3] [µM] | IC50 (Acetylcholinesterase) [µM] | IC50 [4] [µM] | A0.5 [5] [µM] | IC50 [6] [µM]
1 | CCOC(=O)N1CCC(=NNC(=O)c2ccc(C(F)(F)F)cc2)CC1 | 91.6 | 23.5 | 33.8 | > 400 | 136 | 49.3 | 51.4 | –
2 | O=C(NN=C1CC(c2ccccc2)NC(c2ccccc2)C1)c1ccc(C(F)(F)F)cc1 (configuration not stated) | 99.1 | 153 | 65 | > 400 | 84.4 | 55.3 | 92.1 | > 400
3 | O=C(NN=C1CC(c2ccccc2)NC(c2ccccc2)C1)c1ccc(F)cc1 (configuration not stated) | 72.8 | 83.7 | 66 | > 400 | 91.1 | 56.6 | 59.6 | > 400
4 | Cc1ccc(C(=O)NN=C2CC(c3ccccc3)NC(c3ccccc3)C2)cc1 (configuration not stated) | 50.1 | 64.1 | 53.3 | > 400 | 74.9 | 69 | 50.6 | > 400
5 | CCOC(=O)N1CCC(=NNC(=O)c2ccc(C)cc2)CC1 | 76.9 | 28.1 | 75.5 | > 400 | 94.8 | 52.5 | 11.1 | > 400
6 | O=C(NN=C1CC(c2ccccc2)NC(c2ccccc2)C1)c1ccc(C(F)(F)F)cc1F (configuration not stated) | 117 | 63.5 | 70.2 | > 400 | 90.1 | 41.1 | 85.2 | > 400
7 | CCOC(=O)N1CCC(=NNC(=O)c2ccc([N+](=O)[O-])cc2)CC1 | 156 | 10.9 | 51.7 | > 400 | 125 | 40.2 | 13.3 | > 400
8 | O=[N+]([O-])c1ccc(NN=C2CC(c3ccccc3)NC(c3ccccc3)C2)c([N+](=O)[O-])c1 (configuration not stated) | – | 19.2 | 20 | > 400 | – | 28.2 | 29.2 | > 400
9 | O=C(NN=C1CC(c2ccccc2)NC(c2ccccc2)C1)c1ccc([N+](=O)[O-])cc1 (configuration not stated) | 86.8 | 170 | 88.1 | > 400 | 63.9 | 45.2 | 17.8 | > 400
10 | CCOC(=O)N1CCC(=NNC(=O)c2ccc(C(F)(F)F)cc2F)CC1 | 95.1 | 59.5 | 86 | > 400 | 123 | 77.4 | 27.3 | > 400
11 | CCOC(=O)N1CCC(=NNC(=O)c2ccc(Cl)cc2)CC1 | 69.5 | 63.9 | 59 | > 400 | 81.8 | 72.3 | 23.5 | > 400
12 | CCOC(=O)N1CCC(=NNC(=O)c2ccc(OC)cc2)CC1 | 82.2 | 38.3 | 85.4 | – | 101 | – | 36.9 | > 400
13 | O=C(NN=C1CC(c2ccccc2)NC(c2ccccc2)C1)c1ccc(F)cc1C(F)(F)F (configuration not stated) | 52.4 | 88.5 | 88.3 | > 400 | 49.5 | 115 | 88.2 | > 400
14 | Cc1c(C)c2c(c(C)c1O)CC[C@@](C)(CCC[C@H](C)CCC[C@H](C)CCCC(C)C)O2 [ALPHA-TOCOPHEROL] | – | 4.87 | 12.3 | – | – | 4.5 | 40.5 | –
15 | O=C(NN=C1CC(c2ccccc2)NC(c2ccccc2)C1)c1ccc(Cl)cc1 (configuration not stated) | 35.3 | 67.9 | 96.7 | > 400 | 41.2 | 43.6 | 49.8 | > 400
16 | COc1ccc(C(=O)NN=C2CC(c3ccccc3)NC(c3ccccc3)C2)cc1 (configuration not stated) | 110 | 27.9 | 75.8 | > 400 | 92.2 | 34.5 | 77.7 | > 400
17 | CCOC(=O)N1CCC(=NNC(=O)c2ccc(F)cc2C(F)(F)F)CC1 | 99.6 | 41.9 | 86.8 | > 400 | 124 | 68.2 | 25.6 | > 400
18 | CCOC(=O)N1CCC(=NNC(=O)c2ccc(F)cc2)CC1 | 113 | 39.2 | 74.8 | > 400 | 128 | 65.5 | 4.16 | > 400
19 | O=C(NN=C1CC(c2ccccc2)NC(c2ccccc2)C1)c1ccccc1 (configuration not stated) | 66 | 238 | 42 | > 400 | 99.7 | 41.9 | 45.4 | > 400
20 | Cc1cc(C(C)(C)C)c(O)c(C(C)(C)C)c1 [BUTYLATED HYDROXYTOLUENE] | – | 2.91 | 55 | – | – | 2.34 | 3.8 | –
